Assay results gathered from unrelated publications.
Cell line: HepG2
Effect on: cell growth or viability

SMILES | assay | setting | IC50
CCCNC(=S)N/N=C/c1cccc2cc3ccccc3nc12 | MTT | 48 h | > 50 µM
O=C1CSC(=Nc2cc([N+](=O)[O-])ccc2[N+](=O)[O-])N1c1nnc(-c2ccc(C(F)(F)F)cc2N=C2SCC(=O)N2c2cc([N+](=O)[O-])ccc2[N+](=O)[O-])s1 | MTT |  | 80.2 µM
CN(C)C1CCc2[nH]c3c(C(N)=O)ccc(-c4ccccc4Cl)c3c2C1 (stereo not drawn) |  |  | 0.26 µM
CC(C)(C)[C@H](NC(=O)/C=C/c1ccc(OP(=O)(O)O)cc1)C(=O)N1CCC[C@H]1C(=O)N(c1ccccc1)c1ccc(I)cc1 | CCK-8 |  | 2.23 µM
O=C1CSC(=Nc2cc(C(F)(F)F)ccc2-c2nnc(N3C(=O)CSC3=Nc3ccc([N+](=O)[O-])cc3)s2)N1c1ccc([N+](=O)[O-])cc1 | MTT |  | 73.1 µM
O=[N+]([O-])c1ccc(NC(=S)N/N=C/c2cccc3cc4ccccc4nc23)cc1 | MTT | 48 h | > 50 µM
CCN(CC)CCNC(=O)c1c(C)[nH]c(/C=C2\C(=O)Nc3ccc(F)cc32)c1C | SRB |  | 1.35 µM
Fc1ccc(NC(=S)N/N=C/c2cccc3cc4ccccc4nc23)cc1 | MTT | 48 h | > 50 µM
O=C1CS/C(=N\c2ccccc2O)N1c1nnc(-c2ccc(C(F)(F)F)cc2/N=C2\SCC(=O)N2c2ccccc2O)s1 | MTT |  | 31.1 µM
Fc1ccc2c(-c3nnc(Cc4ccccc4)[nH]3)nn(Cc3ccc(Cl)cc3Cl)c2c1 |  | 48 h | 21.2 µM
COc1cccc(NC(=S)N/N=C/c2cccc3cc4ccccc4nc23)c1 | MTT | 48 h | > 50 µM
c1ccc(-c2noc(-c3nn(Cc4ccncc4)c4ccccc34)n2)cc1 |  | 48 h | 32.9 µM
O=C(/C=C/c1ccc(F)cc1)c1nc2ccccc2n1Cc1cn([C@@H]2O[C@H](CO)[C@H](O)[C@H](O)[C@H]2O)nn1 | LDH | 48 h | 1.64 µM
CC1=CC(=O)c2ccccc2C1=O | MTT |  | 9.25 µM
COc1ccc(N(Cc2nc(-c3ccc(F)cc3)cs2)C(=O)CCCCCC(=O)NO)cc1 | MTT | 72 h | 0.97 µM
COc1ccc2c(-c3ncc(-c4ccccc4)o3)nn(Cc3ccccc3)c2c1 |  | 48 h | 89.7 µM
CC(=O)O[C@@H]1[C@@H](OC(C)=O)[C@H](OC(C)=O)CO[C@H]1n1cc(Cn2c(C(C)=O)nc3ccccc32)nn1 | LDH | 48 h | 1.65 µM
Fc1ccc2c(-c3ncc(-c4ccccc4)o3)nn(Cc3ccccc3)c2c1 |  | 48 h | 39.9 µM
COc1cc([C@@H]2c3cc4c(cc3[C@@H](O[C@@H]3O[C@@H]5CO[C@@H](C)O[C@H]5[C@H](O)[C@H]3O)[C@H]3COC(=O)[C@H]23)OCO4)cc(OC)c1O | MTT | 75 h | 45.9 µM
CCOc1ccc(Nc2c3c(nc4ccccc24)CCC3)cc1 | resazurin | 72 h | 11.3 µM
O=C1CS/C(=N\c2ccc(F)cc2O)N1c1nnc(-c2ccc(C(F)(F)F)cc2/N=C2\SCC(=O)N2c2ccc(F)cc2O)s1 | MTT |  | 19.5 µM

SMILES | assay | setting | IC50
COc1ccc(N(Cc2csc(-c3ccc(C)cc3)n2)C(=O)CCCCCC(=O)NO)cc1 | MTT | 72 h | 0.19 µM
O=C1CS/C(=N\c2cc(C(F)(F)F)ccc2-c2nnc(N3C(=O)CS/C3=N\c3cc(O)cc(Br)c3)s2)N1c1cc(O)cc(Br)c1 | MTT |  | 70.4 µM
FC(F)(F)c1ccc(-c2noc(-c3nn(Cc4ccc(Cl)cc4Cl)c4ccccc34)n2)cc1 |  | 48 h | 251 µM
NC(=O)c1cnc(NCCc2ccc(O)c(Cl)c2)nc1NCc1ccccc1 | CCK-8 | 48 h | 1.37 µM
O=C1CS/C(=N\c2cc(C(F)(F)F)ccc2-c2nnc(N3C(=O)CS/C3=N\c3ccc(-c4ccccc4)cc3)s2)N1c1ccc(-c2ccccc2)cc1 | MTT |  | 87.7 µM
CC(=O)O[C@@H]1[C@@H](OC(C)=O)[C@H](OC(C)=O)CO[C@H]1n1cc(Cn2c(C(=O)/C=C/c3ccc(F)cc3)nc3ccccc32)nn1 | LDH | 48 h | 1.67 µM
COc1ccc(C[C@H](N)C(=O)N[C@H]2[C@@H](O)[C@H](n3cnc4c(N(C)C)ncnc43)O[C@@H]2CO)cc1 | resazurin | 72 h | 1.25 µM
C#CCNC(=O)c1c(-c2ccc(OC)cc2)oc2ccc(O)c(CN3CCCCC3)c12 | resazurin | 18 h | 53.2 µM
O=C(/C=C/c1ccc(F)cc1)c1nc2ccccc2n1Cc1cn([C@@H]2OC[C@@H](O)[C@H](O)[C@H]2O)nn1 | LDH | 48 h | 1.63 µM
CN1CCC(NC2CCc3[nH]c4c(C(N)=O)ccc(-c5ccccc5Cl)c4c3C2)CC1 (stereo not drawn) |  | 96 h | 0.0202 µM
FC(F)(F)c1ccc(-c2nnc(-c3nn(Cc4ccc(Cl)cc4Cl)c4ccccc34)o2)cc1 |  | 48 h | 304 µM
CC(=O)c1nc2ccccc2n1Cc1cn([C@@H]2OC[C@@H](O)[C@H](O)[C@H]2O)nn1 | LDH | 48 h | 1.55 µM
c1ccc(Cn2nc(-c3ncc(-c4ccccc4)s3)c3ccccc32)cc1 |  | 48 h | 27.7 µM
CCOC(=O)c1c(-c2ccc(OC)cc2)oc2ccc(OCc3cn(Cc4ccccc4)nn3)c(CN3CCCCC3)c12 | resazurin | 18 h | 70.5 µM
CC(=O)c1nc2ccccc2n1Cc1cn([C@@H]2O[C@H](CO)[C@H](O)[C@H](O)[C@H]2O)nn1 | LDH | 48 h | 1.67 µM
Clc1ccc(Cn2nc(-c3ncc(-c4ccccc4)s3)c3ccccc32)c(Cl)c1 |  | 48 h | 129 µM
CC/C(=C(\c1ccccc1)c1ccc(OCCN(C)C)cc1)c1ccccc1 |  |  | 17.4 µM
COc1cccc(N=C2SCC(=O)N2c2nnc(-c3ccc(C(F)(F)F)cc3N=C3SCC(=O)N3c3cccc(OC)c3)s2)c1 | MTT |  | 80.1 µM
N=C(CC(O)c1cc2c(F)cc(F)cc2c2cc(C(F)(F)F)ccc12)Nc1ccc(F)c(F)c1 (stereo not drawn) | neutral red | 24 h | 7.8 µM
Cc1cccc([N+](=O)[O-])c1N=C1SCC(=O)N1c1nnc(-c2ccc(C(F)(F)F)cc2N=C2SCC(=O)N2c2c(C)cccc2[N+](=O)[O-])s1 | MTT |  | 50.1 µM
COc1cccc2c1C(=O)c1c(O)c3c(c(O)c1C2=O)C[C@@](O)(C(=O)CO)C[C@@H]3O[C@H]1C[C@H](N)[C@H](O)[C@H](C)O1 |  |  | 0.06 µM
